Results on 9 molecules are retold here after ChEMBL document CHEMBL4825692, “Benzofuranyl-2-imidazoles as imidazoline I2 receptor ligands for Alzheimer's disease” (Eur J Med Chem, 2021).

Data set [1] is described as follows: Permeability of compound by PAMPA-BBB assay. It counts as ADME.
Data set [2] is filed under the species Homo sapiens. The data set can be described thus: Selectivity index, ratio of pKi for displacement of [3H]2-BFI from imidazoline I2 receptor in post-mortem human brain frontal cortex membrane to pKi for displacement of [3H]-RX821002 from adrenergic alpha 2 receptor in post-mortem human brain frontal cortex membrane. It counts as cell membranes.
The subject of another data set is Z-138. Description: Cytotoxicity against human Z138 cells at 100 uM by real time IncuCyte proliferation assay. The following applies: z-138, 100 µM. It counts as cell-based. In outline:
(§1)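 Adherent lines (LN-229, Capan-1, HCT-116, NCI-H460) seeded at 500–1500 cells/well and treated after overnight attachment. Suspension lines (HL-60, K-562, Z-138, DND-41) seeded at 2500–5500 cells/well directly with compound. Highest concentration 100 μM; proliferation tracked by real-time IncuCyte imaging over 72 h at 37 °C.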

Another data set has as its system HCT-116. The data set can be described thus: Cytotoxicity against human HCT-116 cells at 100 uM by real time IncuCyte proliferation assay. It counts as cell-based. The following applies: hct-116, 100 µM. Summed up:
as §1

For another data set, the system named is CAPAN-1. Description: Cytotoxicity against human CAPAN-1 cells at 100 uM by real time IncuCyte proliferation assay. It counts as cell-based. The following applies: capan-1, 100 µM. In outline: as §1
A further data set deals with K562. Description: Cytotoxicity against human K562 cells at 100 uM by real time IncuCyte proliferation assay. The following applies: k562, 100 µM. It counts as cell-based. In outline: as §1
In another data set the test system is NCI-H460. The data set can be described thus: Cytotoxicity against human NCI-H460 cells at 100 uM by real time IncuCyte proliferation assay. It counts as cell-based. The conditions noted are these: nci-h460, 100 µM. Summed up:
as §1

Data set [3] has as its target T1, Adrenergic receptor alpha-2 (Homo sapiens, UniProt P08913+P18825+P18089).
T1 sequence (P08913 whole entry): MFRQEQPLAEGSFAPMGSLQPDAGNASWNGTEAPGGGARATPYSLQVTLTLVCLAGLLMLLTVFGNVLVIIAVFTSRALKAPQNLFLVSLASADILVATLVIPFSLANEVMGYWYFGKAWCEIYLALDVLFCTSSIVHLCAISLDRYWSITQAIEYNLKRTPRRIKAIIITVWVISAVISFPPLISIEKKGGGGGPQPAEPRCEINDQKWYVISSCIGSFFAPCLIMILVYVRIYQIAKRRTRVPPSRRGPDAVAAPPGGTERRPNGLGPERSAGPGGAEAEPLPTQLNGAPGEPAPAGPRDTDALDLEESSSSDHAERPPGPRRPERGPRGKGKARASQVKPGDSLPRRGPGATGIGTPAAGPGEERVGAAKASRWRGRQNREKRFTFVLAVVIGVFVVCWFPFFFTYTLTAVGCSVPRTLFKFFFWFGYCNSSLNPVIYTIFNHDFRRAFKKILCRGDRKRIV
T1 sequence (P18825 whole entry): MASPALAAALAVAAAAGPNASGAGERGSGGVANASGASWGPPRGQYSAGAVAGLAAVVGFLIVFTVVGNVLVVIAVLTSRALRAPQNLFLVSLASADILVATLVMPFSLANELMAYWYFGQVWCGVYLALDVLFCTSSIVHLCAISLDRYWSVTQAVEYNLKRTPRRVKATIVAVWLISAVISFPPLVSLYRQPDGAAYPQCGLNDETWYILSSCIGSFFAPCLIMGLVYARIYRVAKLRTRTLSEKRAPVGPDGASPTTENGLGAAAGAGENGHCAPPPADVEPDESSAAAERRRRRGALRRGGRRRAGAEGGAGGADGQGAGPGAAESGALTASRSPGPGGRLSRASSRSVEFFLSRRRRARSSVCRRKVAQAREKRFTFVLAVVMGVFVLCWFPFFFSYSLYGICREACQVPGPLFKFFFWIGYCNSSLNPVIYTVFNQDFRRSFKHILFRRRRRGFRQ
T1 sequence (P18089 whole entry): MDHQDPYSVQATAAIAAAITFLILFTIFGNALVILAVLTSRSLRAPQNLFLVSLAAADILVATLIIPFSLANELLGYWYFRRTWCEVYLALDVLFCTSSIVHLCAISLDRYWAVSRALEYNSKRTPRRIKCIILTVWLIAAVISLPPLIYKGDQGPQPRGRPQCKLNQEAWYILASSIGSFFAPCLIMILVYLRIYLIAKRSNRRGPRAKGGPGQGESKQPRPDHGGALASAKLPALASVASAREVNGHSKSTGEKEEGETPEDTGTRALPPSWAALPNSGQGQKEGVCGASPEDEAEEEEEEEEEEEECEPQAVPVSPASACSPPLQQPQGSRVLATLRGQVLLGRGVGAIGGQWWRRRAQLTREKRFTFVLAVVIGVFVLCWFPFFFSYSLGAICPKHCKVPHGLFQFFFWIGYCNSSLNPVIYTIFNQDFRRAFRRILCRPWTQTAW
The data set can be described thus: Displacement of [3H]-RX821002 from adrenergic alpha 2 receptor in post-mortem human brain frontal cortex membrane measured after 30 mins by liquid scintillation counting spectrometry. It counts as cell membranes.

For another data set, the system named is LN-229. The data set can be described thus: Cytotoxicity against human LN-229 cells at 100 uM by real time IncuCyte proliferation assay. The following applies: ln-229, 100 µM. It counts as cell-based. In outline: as §1
Data set [4] in a line: Cytotoxicity against human DND41 cells at 100 uM by real time IncuCyte proliferation assay. The conditions noted are these: dnd41, 100 µM. It counts as cell-based. In outline: as §1
In a further data set the test system is HL-60. Description: Cytotoxicity against human HL-60 cells at 100 uM by real time IncuCyte proliferation assay. It counts as cell-based. The conditions noted are these: hl-60, 100 µM. Summed up: as §1
Data set [5] can be described thus: Displacement of [3H]2-BFI from imidazoline I2 receptor in post-mortem human brain frontal cortex membrane one site model measured after 45 mins by liquid scintillation counting spectrometry.
A short description of data set [6]: Displacement of [3H]2-BFI from imidazoline I2 receptor low affinity site in post-mortem human brain frontal cortex membrane two site model measured after 45 mins by liquid scintillation counting spectrometry.
Data set [7] is filed under the species Homo sapiens. The data set can be described thus: Displacement of [3H]2-BFI from imidazoline I2 receptor in post-mortem human brain frontal cortex membrane assessed as occupancy at high affinity site measured after 45 mins by liquid scintillation counting spectrometry.
A short description of data set [8]: Displacement of [3H]2-BFI from imidazoline I2 receptor high affinity site in post-mortem human brain frontal cortex membrane two site model measured after 45 mins by liquid scintillation counting spectrometry.

`COc1ccc2oc(-c3ncc[nH]3)cc2c1.Cl` registered a Papp in data set [1] of 8.3 ×10⁻⁶ cm/s. Further, in the data set filed under Homo sapiens [2], the Selectivity Index was determined as 295. Also, the Activity result in the data set on Z-138, in the data set with HCT-116, in the data set with CAPAN-1, with K562, in the data set with NCI-H460 and with LN-229 was “Non-Toxic” throughout. Further, the Activity result (in data set [4]; in the data set with HL-60) was “Non-Toxic” each time. Further, the pKi was 3.94 in data set [3] and 6.41 in data set [5].
As to `c1ccc2oc(C3=NCCN3)cc2c1`, the pKi in [6] was 7.15; in data set [3] it was 4.58; in data set [8], 9.08; in data set [5], 8.31. The Papp in data set [1] turned out to be 6.1 ×10⁻⁶ cm/s. Moreover, in the data set filed under Homo sapiens [2], the Selectivity Index was 5370. For the same molecule, the Activity result with Z-138 was “Non-Toxic”; in the data set on HCT-116 it was “Non-Toxic”; with CAPAN-1 it was “Non-Toxic”; in the data set listed under Homo sapiens [7], 58%; with K562 it was “Non-Toxic”; in the data set with NCI-H460 it was “Non-Toxic”. Also, the Activity result (in the data set with LN-229; in [4]; in the data set on HL-60) was “Non-Toxic” in each case.
Turning to `CCn1ccnc1-c1cc2ccccc2o1.Cl`, the pKi came to 4.72 in data set [6], 3.77 in data set [3], 7.09 in data set [8] and 5.05 in data set [5]. This molecule yielded a Papp in data set [1] of 19.2 ×10⁻⁶ cm/s. For the same molecule, the Selectivity Index in the data set listed under Homo sapiens [2] is 19. Also, the Activity result in the data set with Z-138 is “Non-Toxic”; with HCT-116, “Non-Toxic”; in the data set on CAPAN-1 it was “Non-Toxic”; in the data set listed under Homo sapiens [7], 22%; with K562 it was “Non-Toxic”; with NCI-H460, “Non-Toxic”. Further, the Activity entry (in the data set on LN-229; in data set [4]; with HL-60) was “Non-Toxic” throughout.
For `Cl.Oc1ccc2cc(-c3ncc[nH]3)oc2c1`, the Papp in data set [1] stood at 0.1 ×10⁻⁶ cm/s. The Selectivity Index in the data set listed under Homo sapiens [2] is 52. Further, the Activity entry with Z-138, in the data set on HCT-116, with CAPAN-1, in the data set with K562, with NCI-H460 and with LN-229 was “Non-Toxic” in each case. Also, the Activity result (in [4]; in the data set on HL-60) was “Non-Toxic” in each case. Further, the figures for the pKi in [3] and in data set [5] were 3.76 and 5.48, respectively.
In the case of `Cl.Oc1ccc2oc(-c3ncc[nH]3)cc2c1`, the pKi in data set [6] is on record as 4.6; in data set [3], 3.84; in [8], 9.57; in data set [5], 4.87. The Papp in data set [1] was found to be 0.32 ×10⁻⁶ cm/s. In addition, the Selectivity Index in the data set listed under Homo sapiens [2] turned out to be 11. Also, the Activity result with Z-138 was “Non-Toxic”; with HCT-116 it was “Non-Toxic”; with CAPAN-1, “Non-Toxic”; in the data set filed under Homo sapiens [7], 29%; in the data set with K562, “Non-Toxic”; in the data set with NCI-H460, “Non-Toxic”. Further, the Activity result (in the data set with LN-229; in data set [4]; in the data set with HL-60) was “Non-Toxic” each time.
Consider `CCn1ccnc1-c1cc2ccc(OC)cc2o1.Cl`, for which the pKi in [6] stood at 5.11; in [3] it was 3.17; in [8], 9.13; in [5] it was 5.26. The molecule also came in with an apparent permeability (Papp) in data set [1] of 14.8 ×10⁻⁶ cm/s. Further, the Selectivity Index in the data set filed under Homo sapiens [2] turned out to be 123. Besides, the Activity entry with Z-138 is “Non-Toxic”; in the data set on HCT-116 it was “Non-Toxic”; in the data set with CAPAN-1 it was “Non-Toxic”; in the data set filed under Homo sapiens [7], 12%; in the data set with K562 it was “Non-Toxic”; in the data set on NCI-H460 it was “Non-Toxic”. For the same molecule, the Activity entry (with LN-229; in [4]; with HL-60) was “Non-Toxic” each time.
Turning to `Cl.Cn1ccnc1-c1cc2ccccc2o1`, the negative-log Ki (pKi) in data set [6] came to 5.35; in data set [3] it was 3.75; in data set [8] it was 6.99; in data set [5] it was 5.98. In [1], this molecule displayed a Papp of 17.4 ×10⁻⁶ cm/s. For the same molecule, the Selectivity Index in the data set filed under Homo sapiens [2] turned out to be 170. Further, the Activity entry is “Non-Toxic” with Z-138; “Non-Toxic” in the data set on HCT-116; “Non-Toxic” with CAPAN-1; 38% in the data set filed under Homo sapiens [7]; “Non-Toxic” with K562; “Non-Toxic” in the data set on NCI-H460. Moreover, the Activity result (in the data set on LN-229; in data set [4]; in the data set with HL-60) was “Non-Toxic” in each case.
Consider `COc1ccc2cc(-c3ncc[nH]3)oc2c1.Cl`, for which the pKi was found to be 4.58 in data set [6], 3.01 in data set [3], 6.77 in data set [8] and 5.88 in data set [5]. The Papp in data set [1] came to 7.6 ×10⁻⁶ cm/s. In addition, in the data set listed under Homo sapiens [2], the Selectivity Index amounted to 741. Besides, the Activity result in the data set on Z-138 is “Non-Toxic”; in the data set with HCT-116 it was “Non-Toxic”; in the data set with CAPAN-1, “Non-Toxic”; in the data set listed under Homo sapiens [7] it was 46%; with K562, “Non-Toxic”; in the data set with NCI-H460, “Non-Toxic”. Further, the Activity result (with LN-229; in data set [4]; in the data set with HL-60) was “Non-Toxic” throughout.
Take `c1ccc2c(c1)OCC(C1=NCCN1)O2` (configuration not stated) [IDAZOXAN]: the pKi in data set [6] came out at 5.76; in data set [8], 7.87; in data set [5] it was 7.41. Moreover, the Papp in data set [1] was found to be 3.3 ×10⁻⁶ cm/s. In addition, the Activity result is “Non-Toxic” in the data set with Z-138; “Non-Toxic” in the data set with HCT-116; “Non-Toxic” with CAPAN-1; 40% in the data set filed under Homo sapiens [7]; “Non-Toxic” in the data set with K562; “Non-Toxic” in the data set with NCI-H460. The Activity entry (with LN-229; in data set [4]; in the data set with HL-60) was “Non-Toxic” in each case.
